Assay results published in ChEMBL document CHEMBL1177775, “A novel synthesis of 3-aryl coumarins and evaluation of their antioxidant and lipoxygenase inhibitory activity” (Bioorg Med Chem Lett, 2010).
Active and inactive are the calls of the source. No cut-off for these calls is given here.

Key:
[1] = tested on: Radical scavenging activity; assay: Antioxidant activity assessed as DPPH radical scavenging activity at 50 uM after 60 mins; type: functional
How it was run: (§1)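 Interaction with the stable DPPH free radical in an iron-free system, with compounds at 50 μM. Readings were taken at 20 and 60 min. Each experiment was run at least in triplicate, and the standard deviation of absorbance was under 10% of the mean.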

[2] = Antioxidant activity assessed as inhibition of AAPH-induced lipid peroxidation at 100 uM by UV spectrophotometry; type: functional
[3] = tested on: Radical scavenging activity; assay: Antioxidant activity assessed as DPPH radical scavenging activity at 50 uM after 20 mins; type: functional; how it was run: as §1
[4] = tested on: Glycine max; assay: Inhibition of soybean lipoxygenase at 100 uM

COc1ccc(-c2c(C)c3ccccc3oc2=O)cc1
Activity [1]: 2% | inhibition [2]: 24% | Activity [3]: 5% | inhibition [4]: 62%

CC(Cc1ccc(O)c(O)c1)C(C)Cc1ccc(O)c(O)c1 (stereo not drawn)
Activity [1]: 83% | Activity [3]: 84% | inhibition [4]: 40%

Cc1c(C)c2c(c(C)c1O)CCC(C)(C(=O)O)O2 (stereo not drawn)
inhibition [2]: 63%

Cc1c(-c2ccc(Br)cc2)c(=O)oc2ccccc12
Activity [1]: 4% | inhibition [2]: 70% | Activity [3]: 3% | inhibition [4]: inactive

Cc1c(-c2ccccc2Br)c(=O)oc2ccccc12
Activity [1]: 3% | inhibition [2]: 20% | Activity [3]: 4% | inhibition [4]: 6%

COc1ccc(-c2c(C)c3ccccc3oc2=O)cc1OC
Activity [1]: 10% | inhibition [2]: 36% | Activity [3]: 8% | inhibition [4]: 31%

Cc1c(-c2ccc(O)cc2)c(=O)oc2ccccc12
Activity [1]: 9% | inhibition [2]: 20% | Activity [3]: 5% | inhibition [4]: inactive

COc1ccc(-c2cc3ccccc3oc2=O)cc1OC
Activity [1]: 7% | inhibition [2]: 47% | Activity [3]: 4% | inhibition [4]: inactive
